In ChEMBL document CHEMBL1141063, “Ligands with dual vitamin D3-agonistic and androgen-antagonistic activities” (Bioorg Med Chem Lett, 2005):

Legend:
Androgen receptor = target: T1, Androgen receptor (Homo sapiens, UniProt P10275); assay: Binding affinity to androgen receptor by incubation with GST-hARLBD and [3H]testosterone
T1 sequence (P10275 whole entry): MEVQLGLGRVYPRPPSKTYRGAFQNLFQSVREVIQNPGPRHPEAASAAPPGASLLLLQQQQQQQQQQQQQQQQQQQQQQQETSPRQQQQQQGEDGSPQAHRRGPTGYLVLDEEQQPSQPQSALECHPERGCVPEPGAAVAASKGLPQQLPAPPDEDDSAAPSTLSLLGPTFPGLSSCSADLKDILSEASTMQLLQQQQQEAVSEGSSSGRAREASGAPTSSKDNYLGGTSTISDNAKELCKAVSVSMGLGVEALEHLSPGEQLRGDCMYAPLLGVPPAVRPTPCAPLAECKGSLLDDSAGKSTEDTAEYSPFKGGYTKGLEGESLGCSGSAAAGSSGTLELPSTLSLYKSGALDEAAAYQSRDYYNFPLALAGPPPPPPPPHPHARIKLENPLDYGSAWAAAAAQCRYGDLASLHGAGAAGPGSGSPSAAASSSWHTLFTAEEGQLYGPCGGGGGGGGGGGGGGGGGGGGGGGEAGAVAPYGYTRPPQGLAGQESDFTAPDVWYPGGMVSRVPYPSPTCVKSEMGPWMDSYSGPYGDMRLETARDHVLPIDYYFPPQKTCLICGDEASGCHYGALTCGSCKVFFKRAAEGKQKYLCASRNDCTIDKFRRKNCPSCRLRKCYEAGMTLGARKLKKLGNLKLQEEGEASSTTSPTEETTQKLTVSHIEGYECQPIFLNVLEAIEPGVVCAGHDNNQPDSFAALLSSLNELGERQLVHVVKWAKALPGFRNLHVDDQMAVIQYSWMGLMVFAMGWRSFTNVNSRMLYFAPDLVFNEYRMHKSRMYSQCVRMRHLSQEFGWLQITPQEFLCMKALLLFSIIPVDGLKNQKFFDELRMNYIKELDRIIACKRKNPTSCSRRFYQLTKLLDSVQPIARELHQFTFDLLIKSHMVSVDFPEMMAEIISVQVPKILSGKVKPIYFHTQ

[1] = target: T2, Vitamin D3 receptor (Homo sapiens) (UniProt P11473); assay: Vitamin D3 agonistic activity as effective dose for HL-60 monocytic cell differentiation; assay type: functional, cell-based
T2 sequence (whole entry): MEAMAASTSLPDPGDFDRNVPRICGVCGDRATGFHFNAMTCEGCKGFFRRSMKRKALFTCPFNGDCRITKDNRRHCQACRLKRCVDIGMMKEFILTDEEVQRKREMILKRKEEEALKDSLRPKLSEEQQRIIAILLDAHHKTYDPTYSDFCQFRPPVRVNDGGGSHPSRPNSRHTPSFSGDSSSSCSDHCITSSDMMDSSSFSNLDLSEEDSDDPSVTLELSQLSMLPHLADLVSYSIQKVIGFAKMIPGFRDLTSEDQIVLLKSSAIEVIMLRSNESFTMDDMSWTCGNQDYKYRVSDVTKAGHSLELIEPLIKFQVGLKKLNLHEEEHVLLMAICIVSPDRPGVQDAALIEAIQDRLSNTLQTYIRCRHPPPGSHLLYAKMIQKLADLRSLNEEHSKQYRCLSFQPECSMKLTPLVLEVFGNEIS
How it was run: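 HL-60 cells held in RPMI 1640 with or without test compound for three days. Cells were then mixed 1:1 (v/v) with PBS containing 0.2% NBT and 20 nM TPA and kept 20 min at 37 °C. NBT-positive cells were counted among 200–300 cells to give the ED50. Differentiation was also checked by Wright–Giemsa morphology.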

[2] = Activity ratio of effective dose against vitamin D3 and inhibitory activity against androgen antagonistic activity; assay type: functional
How it was run: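 Ratio of ED50 for HL-60 differentiation to IC50 for SC-3 growth inhibition. HL-60: cells in RPMI 1640 with or without compound for three days, then NBT 0.2% plus TPA 20 nM in PBS (1:1) for 20 min at 37 °C; NBT-positive cells counted among 200–300. SC-3: cells in MEM, 10% FBS, 10 nM testosterone with or without compound, three days, 37 °C, 5% CO2.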

| SMILES | Ki (Androgen receptor) | ED50 [1] | Ratio [2] |
| --- | --- | --- | --- |
| CCC(CC)(c1ccc(NCCC(C)(C)O)c(C)c1)c1ccc(OCC(=O)C(C)(C)C)c(C)c1 | 2900 nM | 370 nM | 0.45 |
| CCC(CC)(c1ccc(NCC(O)C(C)(C)C)c(C)c1)c1ccc(NCC(O)C(C)(C)C)c(C)c1 (centres undefined) | – | 1200 nM | 1.2 |
| CCC(CC)(c1ccc(NCC(=O)C(C)(C)C)c(C)c1)c1ccc(OCC(=O)C(C)(C)C)c(C)c1 | – | 450 nM | 0.38 |
| CCC(CC)(c1ccc(OCC(=O)C(C)(C)C)c(C)c1)c1ccc(OCC(=O)C(C)(C)C)c(C)c1 | – | 410 nM | 0.22 |
| CCC(CC)(c1ccc(NCCC(C)(C)O)c(C)c1)c1ccc(NCCC(C)(C)O)c(C)c1 | 3380 nM | 900 nM | 0.13 |
| CCC(CC)(c1ccc(O)c(C)c1)c1ccc(NCC(=O)C(C)(C)C)c(C)c1 | – | 1500 nM | 0.43 |
| CCC(CC)(c1ccc(NCC(=O)C(C)(C)C)c(C)c1)c1ccc(NCC(=O)C(C)(C)C)c(C)c1 | – | 450 nM | 0.45 |

The next lines start with results.

| Ki (Androgen receptor) | ED50 [1] | SMILES | Ratio [2] |
| --- | --- | --- | --- |
| 1170 nM | 110 nM | CCC(CC)(c1ccc(NCC(O)CO)c(C)c1)c1ccc(OCC(=O)C(C)(C)C)c(C)c1 (centres undefined) | 14.5 |
| 1510 nM | 52 nM | CCC(CC)(c1ccc(NCC(O)CO)c(C)c1)c1ccc(OCC(O)C(C)(C)C)c(C)c1 (centres undefined) | 5.78 |
| – | 44 nM | CCC(CC)(c1ccc(OCC(O)CO)c(C)c1)c1ccc(OCC(O)C(C)(C)C)c(C)c1 (centres undefined) | 2.31 |
